Assay results: article PMC6279241 (Science signaling, 2018)

Legend:
PRC2 (Ezh1/2) = test: Histone H3; format: cell-based, human; details: 92.1, 7 days GSK503, immunoblot
In short: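 92.1 cells were treated with GSK503 for 7 days, and histones were isolated with a purification kit. Samples ran on 15% SDS-PAGE, were blotted to PVDF, blocked in 5% milk/TBST, and detected with IRDye-coupled secondary antibodies. H3K27me3 densitometry was normalized to total H3 and compared with DMSO control. Three independent experiments.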

92.1 cells = test: Block of FR-elicited re-differentiation; format: cell-based, human; details: 92.1, 7 days GSK503 and 3 days FR

`Cc1cc(C)c(CNC(=O)c2cc(-c3ccc(N4CCN(C)CC4)nc3)cc3c2c(C)cn3C(C)C)c(=O)[nH]1` [GSK503] was tested, and the “Histone H3(Lys27) trimethylation” value (PRC2 (Ezh1/2)) was “reduced” and the “Ability of FR to re-differentiate cells (morphology and pigmentation)” value (92.1 cells) was “blocked”.
